Activity calls are given as the source filed them. No cut-off for these calls is given here.
Assays:
L1210 = test: Tested in vitro for anticancer activity against replication of murine leukemia L1210 cell line after 72 hr incubation; assay type: functional; conditions: Mus musculus, L1210, 72 h; read-out: ED50 (the source's name)
Method in brief: (§1)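 Suspension cultures at 37 °C, 5% CO₂. L1210, P388 and S-180 were grown in Fisher's medium and CCRF-CEM in RPMI 1640, each with 10% horse serum. Exponentially growing cells at 2 × 10⁴ cells/mL were exposed to various concentrations and counted at 24, 48 and 72 h. ED₅₀ for 50% growth inhibition at 72 h was estimated from dose-response curves, ≥2 independent experiments.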

CCRF-CEM = test: Tested in vitro for anticancer activity against replication of human CCRF-CEM lymphoblastic cell line after 72 hr incubation; assay type: functional; conditions: read-out: ED50 (the source's name); method in brief: as §1
P388 = test: Tested in vitro for anticancer activity against replication of murine leukemia P388 cell line after 72 hr incubation; assay type: functional; conditions: Mus musculus, P388, 72 h; read-out: ED50 (the source's name); method in brief: as §1
[1] = target: T1, Thymidine kinase, cytosolic (Homo sapiens) (UniProt P04183); test: […] thymidine kinase activity from K562 mammalian cells at 500 uM concentration; assay type: cell-based
T1 sequence (whole entry): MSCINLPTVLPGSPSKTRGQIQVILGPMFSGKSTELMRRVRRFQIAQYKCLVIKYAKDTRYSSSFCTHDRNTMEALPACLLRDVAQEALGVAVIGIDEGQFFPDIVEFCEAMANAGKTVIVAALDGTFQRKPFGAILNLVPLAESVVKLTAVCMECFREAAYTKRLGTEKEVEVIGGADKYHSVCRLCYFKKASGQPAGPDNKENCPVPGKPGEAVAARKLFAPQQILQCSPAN

[2] = test system: Thymidine kinase (Human herpesvirus 1); test: Antiviral activity against thymidine kinase from Herpes simplex virus type-1 (KOS Strain) infected HeLa (Bu-25-TK-) cells at 500 uM concentration
[3] = test system: Thymidine kinase (Human herpesvirus 2); test: Antiviral activity against thymidine kinase from Herpes simplex virus type-2 (333 Strain) infected HeLa (Bu-25-TK-) cells at 500 uM concentration
[4] = Tested in vitro for anticancer activity against replication of murine Sarcoma 180 cell line after 72 h incubation; assay type: functional; conditions: Mus musculus, 180, 72 h; read-out: ED50 (the source's name); method in brief: as §1
MT2 [5] = test: Antiviral activity against HIV-1(HTLV-III B) in MT-2 cells; Not active uM concentration; assay type: functional, cell-based; conditions: Homo sapiens
Method in brief: (§2)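 MT-2 cells, 1 × 10⁴ per well in triplicate wells, infected with HIV-1 (HTLV-III) at MOI 0.5 TCID₅₀/cell, then given serial drug dilutions. MTT added after 7 days. Antiviral effect taken from A₅₇₀ of infected cells compared with A₅₇₀ of uninfected drug-free cells. Concentrations tested up to 100 μM.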

MT2 [6] = test: Antiviral activity against HIV-1(HTLV-III B) in MT-2 cells at 100 uM; Not active up to 100 uM concentration; assay type: functional, cell-based; conditions: Homo sapiens; method in brief: as §2

Compound	EC50 (L1210) [µM]	EC50 (CCRF-CEM) [µM]	EC50 (P388) [µM]	inhibition [1] [%]	inhibition [2] [%]	inhibition [3] [%]	EC50 [4] [µM]	inhibition (MT2 [5])	inhibition (MT2 [6])
Cc1cn([C@@H]2O[C@H](CO)[C@@H](CN)[C@@H]2O)c(=O)[nH]c1=O	> 100	> 100	> 100	–	–	–	> 100	–	–
Cc1cn([C@@H]2O[C@H](CO)[C@@H](CN)[C@H]2O)c(=O)[nH]c1=O	> 100	> 100	> 100	–	–	–	> 100	–	–
Cc1cn([C@@H]2O[C@H](CO)[C@@H](CN=[N+]=[N-])[C@H]2O)c(=O)[nH]c1=O	> 100	> 100	> 100	–	–	–	> 100	inactive	–
Cc1cn([C@@H]2O[C@H](CO)[C@@H](O)[C@@H]2O)c(=O)[nH]c1=O	–	–	–	5	–	–	–	–	–
Cc1cn([C@@H]2O[C@H](CO)[C@@H](CF)[C@H]2O)c(=O)[nH]c1=O	> 100	> 100	> 100	2.5	7	4.9	> 100	–	inactive
Cc1cn([C@@H]2O[C@H](CO)[C@@H](CO)[C@@H]2O)c(=O)[nH]c1=O	> 100	> 100	> 100	0.7	11.7	6.9	> 100	–	–
Cc1cn([C@@H]2O[C@H](CO)[C@@H](CO)[C@H]2O)c(=O)[nH]c1=O	> 100	> 100	> 100	3	2.6	0	> 100	–	–

Further lines, with some results ahead:

EC50 (L1210) [µM]	EC50 (CCRF-CEM) [µM]	EC50 (P388) [µM]	inhibition [1] [%]	inhibition [2] [%]	inhibition [3] [%]	EC50 [4] [µM]	Compound	inhibition (MT2 [5])	inhibition (MT2 [6])
> 100	> 100	> 100	7.1	13.8	10.9	> 100	Cc1cn([C@@H]2O[C@H](CO)[C@@H](CF)[C@@H]2O)c(=O)[nH]c1=O	inactive	–
> 100	> 100	> 100	–	–	–	> 100	Cc1cn([C@H]2C[C@H](CN=[N+]=[N-])[C@@H](CO)O2)c(=O)[nH]c1=O	inactive	–
10	> 100	> 100	–	–	–	> 100	Cc1cn([C@@H]2O[C@H](CO)[C@@H](CN=[N+]=[N-])[C@@H]2O)c(=O)[nH]c1=O	inactive	–
> 100	> 100	> 100	5.4	85.2	4	> 100	Cc1cn([C@H]2C[C@H](CF)[C@@H](CO)O2)c(=O)[nH]c1=O	–	inactive
> 100	> 100	> 100	–	–	–	> 100	Cc1cn([C@H]2C[C@H](CN)[C@@H](CO)O2)c(=O)[nH]c1=O	–	–
50	1	5	3	59.1	0	10	Cc1cn([C@H]2C[C@H](CO)[C@@H](CO)O2)c(=O)[nH]c1=O	–	–

From ChEMBL document CHEMBL1127086, “Syntheses and biological evaluations of 3'-deoxy-3'-C-branched-chain-substituted nucleosides” (1993)
